Assay results as given in ChEMBL document CHEMBL2390879, “Inhibition of monoamine oxidase by phthalide analogues” (Bioorg Med Chem Lett, 2013).

Experiments:
Homo sapiens = organism: Homo sapiens; experiment: Selectivity index, ratio of IC50 for human recombinant monoamine oxidase-A to IC50 for human recombinant monoamine oxidase-B
How it was run: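 Selectivity for MAO-B, given as IC50(MAO-A)/IC50(MAO-B). Both IC50s came from recombinant human enzymes, with kynuramine oxidation to fluorescent […] read at ex 310 / em 400 nm in alkaline medium.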

[1] = target: T1, Amine oxidase [flavin-containing] B (Homo sapiens, UniProt P27338); experiment: Inhibition of human recombinant monoamine oxidase-B assessed as kynuramine conversion to 6-hydroxyquinoline after 20 mins by fluorescence spectrophotometric analysis
T1 sequence (P27338 whole entry): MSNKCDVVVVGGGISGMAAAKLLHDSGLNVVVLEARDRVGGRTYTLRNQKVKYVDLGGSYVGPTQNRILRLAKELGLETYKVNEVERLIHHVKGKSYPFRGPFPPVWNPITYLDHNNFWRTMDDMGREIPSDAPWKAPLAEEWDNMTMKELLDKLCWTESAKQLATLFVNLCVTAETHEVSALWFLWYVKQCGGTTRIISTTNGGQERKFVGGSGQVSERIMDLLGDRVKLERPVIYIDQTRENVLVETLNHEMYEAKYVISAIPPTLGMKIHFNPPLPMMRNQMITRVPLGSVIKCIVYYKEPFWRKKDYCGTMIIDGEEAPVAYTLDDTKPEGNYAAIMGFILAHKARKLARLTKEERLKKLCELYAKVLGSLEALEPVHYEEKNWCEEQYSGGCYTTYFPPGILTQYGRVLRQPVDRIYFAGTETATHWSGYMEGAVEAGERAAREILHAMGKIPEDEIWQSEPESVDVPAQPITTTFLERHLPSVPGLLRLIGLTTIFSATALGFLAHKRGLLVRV

[2] = target: T2, Amine oxidase [flavin-containing] A (Homo sapiens, UniProt P21397); experiment: Inhibition of human recombinant monoamine oxidase-A assessed as kynuramine conversion to […] after 20 mins by fluorescence spectrophotometric analysis
T2 sequence (P21397 whole entry): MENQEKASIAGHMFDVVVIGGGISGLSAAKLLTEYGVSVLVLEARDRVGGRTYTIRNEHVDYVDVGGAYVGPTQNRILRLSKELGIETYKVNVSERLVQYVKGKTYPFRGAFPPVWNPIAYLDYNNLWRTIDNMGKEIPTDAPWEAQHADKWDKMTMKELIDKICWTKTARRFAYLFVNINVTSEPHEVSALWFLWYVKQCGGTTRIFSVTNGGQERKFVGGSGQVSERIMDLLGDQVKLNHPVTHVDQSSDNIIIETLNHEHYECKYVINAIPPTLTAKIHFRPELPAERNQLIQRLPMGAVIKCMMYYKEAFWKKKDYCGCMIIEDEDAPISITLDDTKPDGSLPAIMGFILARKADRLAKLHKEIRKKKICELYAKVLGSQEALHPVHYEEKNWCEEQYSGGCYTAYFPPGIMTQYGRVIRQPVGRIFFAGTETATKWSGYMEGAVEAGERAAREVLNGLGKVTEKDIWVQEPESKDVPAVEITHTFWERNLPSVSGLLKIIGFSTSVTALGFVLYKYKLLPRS

[3] = target: T1, Amine oxidase [flavin-containing] B; experiment: Ratio of phthalide IC50 to compound IC50 for human recombinant monoamine oxidase-B
[4] = target: T3, Amine oxidase [flavin-containing] B (Rattus norvegicus, UniProt P19643); experiment: Inhibition of rat brain monoamine oxidase-B
T3 sequence (P19643 whole entry): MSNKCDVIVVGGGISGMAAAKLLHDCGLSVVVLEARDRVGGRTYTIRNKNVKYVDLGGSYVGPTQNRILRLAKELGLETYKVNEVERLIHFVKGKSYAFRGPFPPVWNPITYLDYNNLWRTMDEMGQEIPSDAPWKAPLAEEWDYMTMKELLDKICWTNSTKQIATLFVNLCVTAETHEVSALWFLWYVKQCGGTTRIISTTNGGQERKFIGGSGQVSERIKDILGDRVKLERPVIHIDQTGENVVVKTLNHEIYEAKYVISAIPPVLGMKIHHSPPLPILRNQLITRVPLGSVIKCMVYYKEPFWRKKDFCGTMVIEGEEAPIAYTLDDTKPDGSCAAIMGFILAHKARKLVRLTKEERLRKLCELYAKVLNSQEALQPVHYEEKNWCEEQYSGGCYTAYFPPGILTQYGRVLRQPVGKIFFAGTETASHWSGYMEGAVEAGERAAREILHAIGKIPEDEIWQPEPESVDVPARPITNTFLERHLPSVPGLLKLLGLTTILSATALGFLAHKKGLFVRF

[5] = target: T1, Amine oxidase [flavin-containing] B; experiment: Inhibition of human recombinant monoamine oxidase-B assessed as kynuramine conversion to […] at 100 uM after 20 mins by fluorescence spectrophotometric analysis
[6] = target: T2, Amine oxidase [flavin-containing] A; experiment: Competitive inhibition of human recombinant monoamine oxidase-A using kynuramine as substrate by Cheng and Prusoff equation analysis
[7] = target: T2, Amine oxidase [flavin-containing] A; experiment: Competitive inhibition of human recombinant monoamine oxidase-A using kynuramine as substrate by Lineweaver-Burk plot analysis
How it was run: (§1)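 Recombinant human MAO-A or MAO-B with kynuramine as substrate. Initial rates were recorded at 4 substrate concentrations, without inhibitor and with three inhibitor concentrations. Lineweaver–Burk (1/v vs 1/[S]) plots were built from these rates. Product […] was read by fluorescence in alkaline medium (ex 310 nm, em 400 nm).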

[8] = target: T2, Amine oxidase [flavin-containing] A; experiment: (§2) Reversible inhibition of human recombinant monoamine oxidase-A using kynuramine as substrate assessed as residual enzyme activity treated at 100 times IC50 preincubated for 30 mins prior to substrate addition followed by 100 fold dilution measured after 20 mins by fluorescence spectrophotometric analysis relative to control
[9] = target: T2, Amine oxidase [flavin-containing] A; experiment: as §2, with “at 10” for “at 100”
[10] = target: T2, Amine oxidase [flavin-containing] A; experiment: as §2, with “Irreversible inhibition” for “Reversible inhibition”, “at 10” for “at 100”
[11] = target: T1, Amine oxidase [flavin-containing] B; experiment: Quasi-reversible inhibition of human recombinant monoamine oxidase-B using kynuramine as substrate treated at 10 to 100 times IC50 preincubated for 30 mins prior to substrate addition followed by 100 fold dilution measured after 20 mins by fluorescence spectrophotometric analysis
[12] = target: T1, Amine oxidase [flavin-containing] B; experiment: Competitive inhibition of human recombinant monoamine oxidase-B using kynuramine as substrate by Morrison equation analysis
[13] = target: T1, Amine oxidase [flavin-containing] B; experiment: Competitive inhibition of human recombinant monoamine oxidase-B using kynuramine as substrate by Cheng and Prusoff equation analysis
[14] = target: T1, Amine oxidase [flavin-containing] B; experiment: Competitive inhibition of human recombinant monoamine oxidase-B using kynuramine as substrate by Lineweaver-Burk plot analysis; how it was run: as §1
[15] = target: T1, Amine oxidase [flavin-containing] B; experiment: as §2, with “oxidase-B” for “oxidase-A”
[16] = target: T1, Amine oxidase [flavin-containing] B; experiment: as §2, with “monoamine oxidase-B” for “monoamine oxidase-A”, “at 10” for “at 100”

SMILES	Ratio IC50 (Homo sapiens)	IC50 [1] [nM]	IC50 [2] [nM]	also measured
O=C1OCc2ccc(OCc3ccccc3)cc21	50	24	1190	Ratio IC50 [3]: 1000; IC50 [4]: 230 nM
O=C1OCc2ccc(OCCOc3ccccc3)cc21	106	18	1910	
Cc1ccc(CCOc2ccc3c(c2)C(=O)OC3)cc1	90	81	7330	
O=C1OCc2ccc(NCc3ccccc3)cc21			59900	inhibition (INH) [5]: Not Active
Cc1ccc(COc2ccc3c(c2)C(=O)OC3)cc1	118	9	1060	
O=C1OCc2ccc(OCCc3ccc(F)cc3)cc21	16	68	1070	
O=C1OCc2ccccc21	1.6	28600	44900	
C#CCN(C)Cc1ccccc1 [PARGYLINE]				Activity [10]: 1%
O=C1OCc2ccc(OCCc3ccccc3)cc21	68	47	3210	

The next lines start with results.

Ratio IC50 (Homo sapiens)	IC50 [1] [nM]	IC50 [2] [nM]	SMILES	also measured
10	48	498	O=C1OCc2ccc(OCCc3ccc(Cl)cc3)cc21	
43	7.4	323	O=C1OCc2ccc(OCCOc3ccc(F)cc3)cc21	
84	6.4	542	O=C1OCc2ccc(OCc3ccc(F)cc3)cc21	
189	1.8	344	O=C1OCc2ccc(OCc3ccc(I)cc3)cc21	
16	6.2	96	O=C1OCc2ccc(OCCCc3ccccc3)cc21	Ki [6]: 25 nM; Ki [7]: 62 nM; Activity [8]: 45%; Activity [9]: 86%
180	3.5	629	O=C1OCc2ccc(OCc3cccc(Br)c3)cc21	
20	12	240	O=C1OCc2ccc(OCCOc3ccc(Br)cc3)cc21	
16	12	185	O=C1OCc2ccc(OCC3CCCCC3)cc21	
61	2.8	172	O=C1OCc2ccc(OCc3ccc(Cl)cc3)cc21	
13	11	137	O=C1OCc2ccc(OCCOc3ccc(Cl)cc3)cc21	
214	1.4	304	O=C1OCc2ccc(OCc3ccc(C(F)(F)F)cc3)cc21	inhibition (INH) [11]: Active; Ki [12]: 0.46 nM; Ki [13]: 0.6 nM; Ki [14]: 0.7 nM; Activity [15]: 14%; Activity [16]: 68%
96	2.4	227	O=C1OCc2ccc(OCc3ccc(Br)cc3)cc21	
